Reference: ChEMBL document CHEMBL2046345, “Synthesis of Leubethanol derivatives and evaluation against Mycobacterium tuberculosis” (Bioorg Med Chem, 2012)
In brackets after ≈: the same amount, converted by molar mass.

Tests used:
[1] = Cytotoxicity against african green monkey Vero cells after 48 hrs by MTT assay; format: cell-based; settings: chlorocebus sabaeus
Procedure, shortened: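 Vero cells grown in RPMI-1640 with 10% FBS, penicillin and streptomycin, 37 °C, 5% CO₂. Exposed to compound 500–0.5 µg/mL for 48 h, then MTT (4 mg/mL in PBS) for 3 h. Formazan dissolved in DMSO, absorbance read at 575 nm. CC50 = concentration inhibiting 50% viability by linear regression; rounded mean of three experiments.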

[2] = tested on: Mycobacterium tuberculosis; assay: Antimycobacterial activity against Mycobacterium tuberculosis H37Rv ATCC 27294 by MABA method; format: functional
Procedure, shortened: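 M. tuberculosis H37Rv (ATCC 27294), susceptible to all five first-line drugs, in modified Microplate Alamar Blue Assay. Two-fold serial dilutions were made in Middlebrook 7H9-OADC, 100–0.78 µg/mL, with 1:50 bacterial suspension (~6×10⁶ CFU/mL, McFarland 1). Incubation 37 °C, 5% CO₂, 5–7 days, then Alamar Blue plus 10% Tween-80, 24 h. MIC = first blue well, confirmed microscopically. Ethambutol was the reference; triplicate independent experiments.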

[3] = Selectivity index, ratio of CC50 for african green monkey Vero cells to MIC for Mycobacterium tuberculosis H37Rv ATCC 27294; format: functional
Procedure, shortened: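 SI calculated as CC50 (Vero, MTT, 48 h) divided by MIC against H37Rv (MABA).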

Row | Compound | CC50 at 48 h [1] | MIC [2] | Selectivity Index [3]
1 | C/C(C=O)=C\CC[C@H](C)[C@@H]1CC[C@@H](C)c2c(O)cc(C)cc21 | 116 µM | 25.8 µM (≈ 7.75 µg/mL) | 4.5
2 | Cc1cc(O)c2c(c1)[C@H]([C@@H](C)CCC(O)C(C)(C)N=[N+]=[N-])CC[C@H]2C (stereo partly specified) | 231 µM | 181 µM (≈ 62.5 µg/mL) | 1.3
3 | COc1cc(C)cc2c1[C@H](C)CC[C@H]2[C@@H](C)CCC=C(C)C [LEUBETHANOL METHYL ETHER] |  | > 200 µM | 
4 | Cc1cc(O)c2c(c1)[C@H]([C@@H](C)CCCC(C)C)CC[C@H]2C | 192 µM | 30.3 µM (≈ 8.74 µg/mL) | 6.3
5 | CCCCCCOc1cc(C)cc2c1[C@H](C)CC[C@H]2[C@@H](C)CCC=C(C)C |  | > 200 µM | 
6 | CC(C)=CCC[C@H](C)[C@@H]1CC[C@@H](C)c2c(OC(=O)c3ccc([N+](=O)[O-])cc3)cc(C)cc21 |  | > 200 µM | 
7 | CCCCCC(=O)Oc1cc(C)cc2c1[C@H](C)CC[C@H]2[C@@H](C)CCC=C(C)C [LEUBETHANYL HEXANOATE] |  | > 200 µM | 
8 | CC(C)=CCC[C@H](C)[C@@H]1CC[C@@H](C)c2c(OCCCCCCBr)cc(C)cc21 |  | > 200 µM | 
9 | CC(C)=CCC[C@H](C)[C@@H]1CC[C@@H](C)c2c(OCc3ccc([N+](=O)[O-])cc3)cc(C)cc21 |  | > 200 µM | 
10 | CC(C)=CCC[C@H](C)[C@@H]1CC[C@@H](C)c2c(OCCCCCCOc3cc(C)cc4c3[C@H](C)CC[C@H]4[C@@H](C)CCC=C(C)C)cc(C)cc21 |  | 190 µM (≈ 124 µg/mL) | 
11 | Cc1cc(O)c2c(c1)[C@H]([C@@H](C)CCC1OC1(C)C)CC[C@H]2C (mixture of isomers) | 661 µM | 103 µM | 6.4
12 | CC(C)=CCC[C@H](C)[C@@H]1CC[C@@H](C)c2c(OC(=O)c3ccccc3)cc(C)cc21 [LEUBETHANYL BENZOATE] |  | > 200 µM | 
13 | CC(C)=CCC[C@H](C)[C@@H]1CC[C@@H](C)c2c(O)cc(C)c(Cc3cc([N+](=O)[O-])cc([N+](=O)[O-])c3)c21 | > 770 µM | 17.2 µM (≈ 8.03 µg/mL) | >45
14 | CC(C)=CCC[C@H](C)[C@@H]1CC[C@@H](C)c2c(O)cc(C)cc21 [LEUBETHANOL] | 123 µM | 25.1 µM (≈ 7.19 µg/mL) | 4.9
15 | CCCCOc1cc(C)cc2c1[C@H](C)CC[C@H]2[C@@H](C)CCC=C(C)C |  | > 200 µM | 
16 | Cc1cc(O)c2c(c1)[C@H]([C@@H](C)CCCC(C)(C)O)CC[C@H]2C |  | 200 µM (≈ 60.9 µg/mL) | 
17 | CC(C)=CCC[C@H](C)[C@@H]1CC[C@@H](C)c2c(OCc3ccc(Cl)cc3)cc(C)cc21 |  | > 200 µM | 
18 | CC(=O)Oc1cc(C)cc2c1[C@H](C)CC[C@H]2[C@@H](C)CCC=C(C)C [LEUBETHANYL ACETATE] | > 1100 µM | 48.7 µM | >22.6
19 | CC(C)=CCC[C@H](C)[C@@H]1CC[C@@H](C)c2c(OC(=O)c3ccco3)cc(C)cc21 |  | > 200 µM | 
20 | Cc1cc(O)c2c(c1)[C@H]([C@@H](C)CCC(N=[N+]=[N-])C(C)(C)O)CC[C@H]2C (stereo partly specified) | 127 µM | 90 µM (≈ 31.1 µg/mL) | 1.4
21 | CC[C@@H](CO)NCCN[C@@H](CC)CO [ETHAMBUTOL] | > 500 µM | 7.5 µM (≈ 1.53 µg/mL) | >67
22 | Cc1cc(O)c2c(c1)[C@H]([C@@H](C)CCC(O)C(C)(C)N)CC[C@H]2C (stereo partly specified) | 141 µM | 98 µM (≈ 31.3 µg/mL) | 1.4
23 | C/C(=C\CC[C@H](C)[C@@H]1CC[C@@H](C)c2c(O)cc(C)cc21)CO | 132 µM | 25.8 µM (≈ 7.8 µg/mL) | 5.1
24 | CC(C)=CCC[C@H](C)[C@@H]1CC[C@@H](C)c2c(OCCCCBr)cc(C)cc21 |  | > 200 µM | 
25 | CC(C)=CCC[C@H](C)[C@@H]1CC[C@@H](C)c2c(OCCCCOc3cc(C)cc4c3[C@H](C)CC[C@H]4[C@@H](C)CCC=C(C)C)cc(C)cc21 |  | 200 µM (≈ 125 µg/mL) | 
26 | CC(C)=CCC[C@H](C)[C@@H]1CC[C@@H](C)c2c(OCc3cc([N+](=O)[O-])cc([N+](=O)[O-])c3)cc(C)cc21 |  | > 200 µM | 
27 | Cc1cc(O)c2c(c1)[C@H]([C@@H](C)CCC(N)C(C)(C)O)CC[C@H]2C (stereo partly specified) | 158 µM | 98 µM (≈ 31.3 µg/mL) | 1.6
